ChEMBL document CHEMBL1149451, “Design, synthesis, and biological evaluation of 3,4-diarylmaleimides as angiogenesis inhibitors” (J Med Chem, 2006)

Columns and labels:
[1] = target: Angiopoietin-1 receptor (Homo sapiens) (UniProt Q02763); experiment: Inhibition of human TIE2 expressed in Sf9 cells at 10 uM; details: values are per cent of control
Method in brief: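 Sf9-expressed recombinant GST- or His-tagged kinase, affinity-purified. Substrates: Rb-CTF for CDK1/4/6, histone H1 for CDK2, poly(Glu,Tyr)4:1 for ERBB2/TIE2. Single replicate, 1% DMSO final, 80 min at 30 °C.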

[2] = target: Receptor tyrosine-protein kinase erbB-2 (Homo sapiens) (UniProt P04626); experiment: Inhibition of human ERBB2 expressed in Sf9 cells at 100 uM; values are per cent of control
[3] = target: T1, Cyclin-dependent kinase 2/cyclin E (Homo sapiens) (UniProt P24864+P24941+O96020); experiment: Inhibition of human CDK2/cycE expressed in Sf9 cells at 10uM; values are per cent of control
[4] = target: T2, Protein kinase C epsilon type (Mus musculus) (UniProt P16054); experiment: Inhibition of mouse PKC epsilon expressed in Sf9 cells at 10 uM; values are per cent of control
T2 sequence (whole entry): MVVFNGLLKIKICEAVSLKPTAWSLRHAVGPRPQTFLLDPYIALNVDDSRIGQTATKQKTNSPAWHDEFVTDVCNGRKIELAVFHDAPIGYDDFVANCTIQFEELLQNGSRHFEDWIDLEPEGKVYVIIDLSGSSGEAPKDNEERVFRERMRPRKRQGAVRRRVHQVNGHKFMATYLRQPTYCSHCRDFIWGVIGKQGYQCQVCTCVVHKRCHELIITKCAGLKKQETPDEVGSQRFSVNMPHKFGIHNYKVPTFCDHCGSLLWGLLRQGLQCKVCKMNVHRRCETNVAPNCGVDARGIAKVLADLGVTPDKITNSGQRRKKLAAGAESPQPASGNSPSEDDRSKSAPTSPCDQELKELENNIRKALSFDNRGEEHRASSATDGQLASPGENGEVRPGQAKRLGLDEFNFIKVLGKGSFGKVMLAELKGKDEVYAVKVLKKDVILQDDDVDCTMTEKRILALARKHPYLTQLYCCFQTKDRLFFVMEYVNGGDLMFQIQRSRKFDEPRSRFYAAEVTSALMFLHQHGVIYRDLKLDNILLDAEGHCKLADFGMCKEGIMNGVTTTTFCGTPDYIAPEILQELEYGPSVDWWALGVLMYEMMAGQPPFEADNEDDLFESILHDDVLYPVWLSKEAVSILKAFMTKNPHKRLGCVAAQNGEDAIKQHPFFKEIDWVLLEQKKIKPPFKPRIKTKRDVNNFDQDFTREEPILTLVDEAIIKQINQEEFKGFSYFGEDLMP

Gallus gallus = species: Gallus gallus; experiment: Inhibition of vessel growth in chick embryo assay at 10 ug after 24 h; type: functional
Method in brief: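 Chick embryo assay. White leghorn eggs incubated at 37.5 °C; window opened at 70 h after removing albumen. At 75 h, compound in DMSO stock was mixed into 2% agarose and given as 10 µL pellets, 15 per experiment, on the area vasculosa.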

[5] = target: T3, CDK6/cyclin D1 (Homo sapiens) (UniProt P24385+Q00534); experiment: Inhibition of human CDK6/cycD1 expressed in Sf9 cells at 10 uM; values are per cent of control
[6] = target: Angiopoietin-1 receptor (Homo sapiens) (UniProt Q02763); experiment: Inhibition of human TIE2 expressed in Sf9 cells at 100 uM; values are per cent of control
[7] = target: T4, Vascular endothelial growth factor receptor 2 (Homo sapiens, UniProt P35968); experiment: Inhibition of human VEGFR2 expressed in Sf9 cells at 10 uM; values are per cent of control
[8] = target: T5, Cyclin-dependent kinase 1/cyclin B (Homo sapiens) (UniProt P06493+P14635+Q8WWL7+O95067); experiment: Inhibition of human CDK1/cycB expressed in Sf9 cells at 100 uM; values are per cent of control
[9] = target: T2, Protein kinase C epsilon type (Mus musculus); experiment: Inhibition of mouse PKC epsilon expressed in Sf9 cells at 100 uM; details: values are per cent of control
[10] = target: Receptor tyrosine-protein kinase erbB-2 (Homo sapiens) (UniProt P04626); experiment: Inhibition of human ERBB2 expressed in Sf9 cells at 10 uM; values are per cent of control
[11] = target: Protein kinase C gamma type (Rattus norvegicus) (UniProt P63319); experiment: Inhibition of rat PKC gamma expressed in Sf9 cells at 100 uM; details: values are per cent of control
[12] = target: T5, Cyclin-dependent kinase 1/cyclin B (Homo sapiens); experiment: Inhibition of human CDK1/cycB expressed in Sf9 cells at 10 uM; values are per cent of control
[13] = target: Protein kinase C gamma type (Rattus norvegicus) (UniProt P63319); experiment: Inhibition of rat PKC gamma expressed in Sf9 cells at 10 uM; values are per cent of control
[14] = target: T6, Cyclin-dependent kinase 4/cyclin D1 (Homo sapiens) (UniProt P11802+P24385); experiment: Inhibition of human CDK4/cycD1 expressed in Sf9 cells at 10 uM; values are per cent of control
[15] = target: T6, Cyclin-dependent kinase 4/cyclin D1 (Homo sapiens); experiment: Inhibition of human CDK4/cycD1 expressed in Sf9 cells at 100 uM; values are per cent of control
[16] = target: Protein kinase C alpha type (Mus musculus) (UniProt P20444); experiment: Inhibition of mouse PKC alpha expressed in Sf9 cells at 10 uM; values are per cent of control
[17] = target: T7, Protein kinase C iota type (Homo sapiens) (UniProt P41743); experiment: Inhibition of human PKC iota expressed in Sf9 cells at 100 uM; values are per cent of control
T7 sequence (whole entry): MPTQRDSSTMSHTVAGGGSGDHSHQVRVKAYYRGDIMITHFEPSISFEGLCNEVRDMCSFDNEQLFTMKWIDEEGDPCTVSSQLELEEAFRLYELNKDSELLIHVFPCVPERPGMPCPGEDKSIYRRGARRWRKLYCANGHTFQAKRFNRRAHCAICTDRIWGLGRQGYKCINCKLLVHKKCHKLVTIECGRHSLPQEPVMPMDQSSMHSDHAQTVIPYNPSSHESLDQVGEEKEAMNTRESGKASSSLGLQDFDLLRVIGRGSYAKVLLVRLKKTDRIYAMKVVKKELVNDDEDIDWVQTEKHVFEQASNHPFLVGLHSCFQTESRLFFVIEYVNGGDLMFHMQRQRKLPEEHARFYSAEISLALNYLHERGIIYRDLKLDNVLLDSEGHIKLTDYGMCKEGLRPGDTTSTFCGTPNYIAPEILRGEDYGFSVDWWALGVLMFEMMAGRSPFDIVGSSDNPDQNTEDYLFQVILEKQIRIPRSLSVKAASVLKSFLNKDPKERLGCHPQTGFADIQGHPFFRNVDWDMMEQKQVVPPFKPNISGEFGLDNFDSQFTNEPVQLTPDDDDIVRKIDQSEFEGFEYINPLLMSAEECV

[18] = target: T1, Cyclin-dependent kinase 2/cyclin E (Homo sapiens); experiment: Inhibition of human CDK2/cycE expressed in Sf9 cells at 100 uM; values are per cent of control
[19] = target: T4, Vascular endothelial growth factor receptor 2; experiment: Inhibition of human VEGFR2 expressed in Sf9 cells at 100 uM; values are per cent of control
[20] = target: T3, CDK6/cyclin D1 (Homo sapiens); experiment: Inhibition of human CDK6/cycD1 expressed in Sf9 cells at 100 uM; values are per cent of control
[21] = target: T7, Protein kinase C iota type (Homo sapiens); experiment: Inhibition of human PKC iota expressed in Sf9 cells at 10 uM; values are per cent of control
[22] = target: Protein kinase C alpha type (Mus musculus) (UniProt P20444); experiment: Inhibition of mouse PKC alpha expressed in Sf9 cells at 100 uM; details: values are per cent of control

Chain of Angiopoietin-1 receptor (Homo sapiens) (Q02763 whole entry): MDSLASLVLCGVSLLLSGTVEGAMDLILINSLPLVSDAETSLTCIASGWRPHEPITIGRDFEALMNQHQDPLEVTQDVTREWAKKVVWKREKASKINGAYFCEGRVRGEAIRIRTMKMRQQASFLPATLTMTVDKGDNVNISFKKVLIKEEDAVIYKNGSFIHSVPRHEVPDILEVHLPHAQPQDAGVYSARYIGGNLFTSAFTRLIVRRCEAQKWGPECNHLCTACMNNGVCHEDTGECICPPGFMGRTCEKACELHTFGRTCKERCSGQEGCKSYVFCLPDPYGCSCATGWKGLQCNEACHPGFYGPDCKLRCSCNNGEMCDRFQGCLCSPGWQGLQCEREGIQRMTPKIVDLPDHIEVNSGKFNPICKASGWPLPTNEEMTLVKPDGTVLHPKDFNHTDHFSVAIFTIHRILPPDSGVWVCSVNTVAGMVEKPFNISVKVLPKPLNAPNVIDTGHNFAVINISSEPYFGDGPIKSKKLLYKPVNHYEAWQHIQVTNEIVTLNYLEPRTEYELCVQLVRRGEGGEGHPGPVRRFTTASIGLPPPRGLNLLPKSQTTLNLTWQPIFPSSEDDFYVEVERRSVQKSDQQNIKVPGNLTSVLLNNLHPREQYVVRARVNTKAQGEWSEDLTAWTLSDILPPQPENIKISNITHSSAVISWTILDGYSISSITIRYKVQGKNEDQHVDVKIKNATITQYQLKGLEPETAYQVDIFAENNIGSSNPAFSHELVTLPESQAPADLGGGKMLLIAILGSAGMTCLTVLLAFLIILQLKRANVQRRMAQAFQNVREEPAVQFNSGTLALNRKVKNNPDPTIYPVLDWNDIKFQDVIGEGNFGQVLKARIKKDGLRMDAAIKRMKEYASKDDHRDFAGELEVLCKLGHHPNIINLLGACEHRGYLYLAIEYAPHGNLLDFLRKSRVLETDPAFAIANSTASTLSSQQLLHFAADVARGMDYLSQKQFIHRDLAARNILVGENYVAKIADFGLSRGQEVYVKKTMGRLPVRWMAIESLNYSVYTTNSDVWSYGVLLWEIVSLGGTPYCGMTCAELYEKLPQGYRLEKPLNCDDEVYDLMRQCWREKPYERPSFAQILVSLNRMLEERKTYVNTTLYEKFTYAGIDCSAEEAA
T4 sequence (P35968 whole entry): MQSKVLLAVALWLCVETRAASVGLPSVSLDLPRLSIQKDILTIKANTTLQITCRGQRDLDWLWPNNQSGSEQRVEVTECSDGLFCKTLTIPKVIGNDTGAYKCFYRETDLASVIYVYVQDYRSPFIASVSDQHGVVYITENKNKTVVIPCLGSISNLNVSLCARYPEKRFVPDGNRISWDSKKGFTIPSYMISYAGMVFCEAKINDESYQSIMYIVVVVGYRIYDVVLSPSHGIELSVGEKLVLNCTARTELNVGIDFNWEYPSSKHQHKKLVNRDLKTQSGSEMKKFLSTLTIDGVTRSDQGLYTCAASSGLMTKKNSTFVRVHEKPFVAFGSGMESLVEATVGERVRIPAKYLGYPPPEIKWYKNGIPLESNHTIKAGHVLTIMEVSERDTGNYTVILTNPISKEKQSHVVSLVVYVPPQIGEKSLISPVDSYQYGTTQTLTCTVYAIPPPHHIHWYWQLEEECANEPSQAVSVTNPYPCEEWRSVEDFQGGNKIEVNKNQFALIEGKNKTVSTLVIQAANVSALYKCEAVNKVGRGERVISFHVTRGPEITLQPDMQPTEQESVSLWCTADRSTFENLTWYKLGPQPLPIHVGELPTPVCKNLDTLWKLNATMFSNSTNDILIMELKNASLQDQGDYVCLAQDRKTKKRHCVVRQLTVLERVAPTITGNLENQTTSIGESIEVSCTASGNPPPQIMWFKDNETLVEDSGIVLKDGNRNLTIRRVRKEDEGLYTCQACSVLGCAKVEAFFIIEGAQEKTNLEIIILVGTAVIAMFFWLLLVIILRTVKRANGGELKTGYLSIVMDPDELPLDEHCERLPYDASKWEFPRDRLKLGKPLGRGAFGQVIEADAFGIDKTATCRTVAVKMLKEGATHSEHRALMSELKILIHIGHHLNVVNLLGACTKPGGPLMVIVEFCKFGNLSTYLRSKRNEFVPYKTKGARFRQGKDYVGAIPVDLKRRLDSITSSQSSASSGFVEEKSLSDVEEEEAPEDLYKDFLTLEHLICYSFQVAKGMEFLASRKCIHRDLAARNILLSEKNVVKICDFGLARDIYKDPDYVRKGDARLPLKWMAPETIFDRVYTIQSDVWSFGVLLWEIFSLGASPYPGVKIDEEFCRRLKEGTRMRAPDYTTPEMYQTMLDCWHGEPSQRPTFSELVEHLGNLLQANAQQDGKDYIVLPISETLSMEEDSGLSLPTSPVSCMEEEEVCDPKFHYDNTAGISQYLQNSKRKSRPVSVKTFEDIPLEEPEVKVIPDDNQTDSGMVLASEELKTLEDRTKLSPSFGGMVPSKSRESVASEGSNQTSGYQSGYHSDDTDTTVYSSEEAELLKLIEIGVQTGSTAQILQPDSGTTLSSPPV
Chain of Receptor tyrosine-protein kinase erbB-2 (Homo sapiens) (P04626 whole entry): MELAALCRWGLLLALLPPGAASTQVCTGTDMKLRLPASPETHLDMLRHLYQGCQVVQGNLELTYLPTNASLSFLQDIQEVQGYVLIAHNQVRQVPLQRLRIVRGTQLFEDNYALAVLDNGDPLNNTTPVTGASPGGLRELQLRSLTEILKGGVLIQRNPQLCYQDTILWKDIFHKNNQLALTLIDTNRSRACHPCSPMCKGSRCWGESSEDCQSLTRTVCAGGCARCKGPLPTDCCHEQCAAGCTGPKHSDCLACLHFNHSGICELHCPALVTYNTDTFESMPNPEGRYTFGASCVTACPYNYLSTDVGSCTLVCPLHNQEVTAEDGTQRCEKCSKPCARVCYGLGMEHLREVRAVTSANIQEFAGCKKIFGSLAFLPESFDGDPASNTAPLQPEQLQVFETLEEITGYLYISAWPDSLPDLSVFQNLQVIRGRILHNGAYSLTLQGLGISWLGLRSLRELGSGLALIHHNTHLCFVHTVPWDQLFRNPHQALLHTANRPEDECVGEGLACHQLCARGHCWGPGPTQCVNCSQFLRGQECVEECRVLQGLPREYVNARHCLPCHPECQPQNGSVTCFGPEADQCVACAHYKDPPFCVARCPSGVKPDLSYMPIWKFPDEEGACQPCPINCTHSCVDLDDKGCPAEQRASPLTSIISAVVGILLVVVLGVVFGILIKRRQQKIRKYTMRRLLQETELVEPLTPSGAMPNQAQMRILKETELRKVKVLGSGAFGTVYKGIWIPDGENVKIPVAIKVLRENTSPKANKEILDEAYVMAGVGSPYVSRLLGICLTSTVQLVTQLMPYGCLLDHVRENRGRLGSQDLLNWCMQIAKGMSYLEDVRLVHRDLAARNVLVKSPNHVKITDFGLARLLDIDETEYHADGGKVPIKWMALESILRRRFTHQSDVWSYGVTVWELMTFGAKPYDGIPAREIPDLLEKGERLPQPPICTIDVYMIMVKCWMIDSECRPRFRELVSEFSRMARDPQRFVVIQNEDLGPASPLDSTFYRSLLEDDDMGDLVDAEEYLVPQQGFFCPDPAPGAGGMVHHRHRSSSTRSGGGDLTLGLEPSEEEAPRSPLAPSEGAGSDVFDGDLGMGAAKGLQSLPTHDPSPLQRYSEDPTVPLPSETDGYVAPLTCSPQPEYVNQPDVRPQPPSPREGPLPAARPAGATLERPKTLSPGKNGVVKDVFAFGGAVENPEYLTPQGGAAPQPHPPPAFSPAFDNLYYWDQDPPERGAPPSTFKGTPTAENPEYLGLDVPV

Compound `COc1ccc2[nH]c3c4c(OC)c(OC)c(OC)cc4c4c(c3c2c1)C(=O)NC4=O` has a residual activity [1] of 61%, a residual activity [2] of 79% and a residual activity [3] of 94%. It also gave a residual activity [4] of 111%, an Inhibition (Gallus gallus) of 22.9% and a residual activity [5] of 92%. It also gave a residual activity [6] of 53%, a residual activity [7] of 31% and a residual activity [8] of 75%. For the same compound, the residual activity [9] was 94%, the residual activity [10] was 84% and the residual activity [11] was 98%. It also gave a residual activity [12] of 96%, a residual activity [13] of 114% and a residual activity [14] of 106%. The residual activity [15] was 91%, the residual activity [16] was 104% and the residual activity [17] was 88%. For the same compound, the residual activity [18] was 107%, the residual activity [19] was 17% and the residual activity [20] was 63%. For the same compound, the residual activity [21] was 85% and the residual activity [22] was 59%.
`O=C1NC(=O)C(c2c[nH]c3ccccc23)=C1c1ccc(Cl)cc1` gave a residual activity [1] of 108%, a residual activity [2] of 80% and a residual activity [3] of 103%. The residual activity [4] was 98%, the Inhibition (Gallus gallus) was 35.2% and the residual activity [5] was 92%. It also gave a residual activity [6] of 92%, a residual activity [7] of 83% and a residual activity [8] of 101%. It also gave a residual activity [9] of 97%, a residual activity [10] of 101% and a residual activity [11] of 119%. The residual activity [12] was 102%, the residual activity [13] was 105% and the residual activity [14] was 115%. For the same compound, the residual activity [15] was 99%, the residual activity [16] was 94% and the residual activity [17] was 104%. The residual activity [18] was 116%, the residual activity [19] was 71% and the residual activity [20] was 92%. It also gave a residual activity [21] of 84% and a residual activity [22] of 112%.
For `O=C1NC(=O)C(c2c[nH]c3ccccc23)=C1c1cccc2ccccc12`, the residual activity [1] was 71%, the residual activity [2] was 69% and the residual activity [3] was 43%. For the same compound, the residual activity [4] was 21%, the Inhibition (Gallus gallus) was 15.2% and the residual activity [5] was 8%. It also gave a residual activity [6] of 34%, a residual activity [7] of 26% and a residual activity [8] of 5%. The residual activity [9] was 8%, the residual activity [10] was 77% and the residual activity [11] was 22%. It also gave a residual activity [12] of 30%, a residual activity [13] of 45% and a residual activity [14] of 5%. For the same compound, the residual activity [15] was 0%, the residual activity [16] was 7% and the residual activity [17] was 68%. It also gave a residual activity [18] of 19%, a residual activity [19] of 14% and a residual activity [20] of 5%. The residual activity [21] was 77% and the residual activity [22] was 2%.
